Bioassay records: PubChem BioAssay, Broad Institute
This is a sample that favours compounds with a hit; in the whole collection about 2.3% have one here.
F508del corr – CFTR F508del correction in bronchial cells | CFBE cells, YFP halide quenching; stimulated with forskolin plus potentiator P3; % fluorescence drop versus neutral controls | activity (quench increase), % at 7.58 µM | 350,000 compounds, 0.36% hits;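 active = mean added fluorescence quench of at least 8% versus neutral control, with both replicates also reaching 8%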;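 note: cells transiently co-express mutant CFTR-F508del with the halide-sensitive YFP; corrector assay measuring rescue of mutant channel to the surface after 24 h compound exposure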
EWS-Fli block – EWS/Fli transcriptional activity inhibition; inhibition, % at 12.6 µM; 350,000 compounds, 0.67% hits; A673 NR0B1-luciferase reporter, viability-normalised;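 active = mean inhibition of at least 50% after viability correction, with every replicate also passing that limit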;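 note: firefly luciferase signal divided by Alamar Blue viability fluorescence both relative to DMSO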
FN deposition inh – fibronectin deposition inhibition | inhibition, % at 12.6 µM | AH1F fibroblasts, Alexa488-fibronectin deposition fluorescence, overnight | AID 743247 | 350,000 compounds, 0.086% hits;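 active = mean inhibition across replicates of 30% or more, regardless of how many single replicates reach that level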
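Material: AH1F fibroblast monolayer depositing Alexa488-labelled fibronectin into matrix / Amount: 10000 AH1F cells per well / Signal: fluorescence 485/525 nm / Medium: DMEM, 2% serum / Compound: single dose, pinned / Incubation: 1 h cell adhesion before compound, then overnight fibronectin incubation / Reagent: Alexa488-FN, 24 nM final / Read-out: inhibition of fibronectin deposition signal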
PAX8 reporter – lowers PAX8-driven luciferase in RMG-I cells; RMG-I TPO-luciferase reporter, SteadyGlo, 24 h; inhibition, % at 12.6 µM; 360,000 compounds, 1.2% hits; AID 652154;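 active = mean replicate inhibition at least 60% with every replicate also reaching 60%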;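 note: luciferase light reporting Pax8 driven TPO promoter activity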
Env fusion inh – blocks HIV Env-driven cell-cell fusion; AID 651610; inhibition, % at 12.3 µM; HeLa-JRFL Env/CEM21 cell fusion, luciferase; 360,000 compounds, 1.1% hits;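 active = mean replicate inhibition score of at least 50 and every replicate individually at or above 50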
PGC1a acetyl inh – PGC1a acetylation modulation, inhibitor mode; U2OS PGC1a acetylation, AlphaScreen anti-acetyl-lysine; with virally co-expressed GCN5 acetyltransferase; inhibition, % at 15.6 µM; 350,000 compounds, 0.17% hits;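 active = every replicate shows inhibition of at least 40%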
Of the large screens only hits and unclear results are named; the others gave an inactive call; ! = not confirmed by another sample; [ ] = dose if it differs, or a comment.

C[C@@H]1CN([C@@H](C)CO)C(=O)c2cc(NS(=O)(=O)c3ccc(Cl)cc3)ccc2O[C@@H](C)CCCCO[C@H]1CN(C)Cc1ccc(C(F)(F)F)cc1	PAX8 reporter 102
COc1ccc(C2Nc3ccccc3C(=O)N2c2ccc(F)cc2)cc1CSc1ccccn1 (stereo not drawn)	PAX8 reporter 136 (no result: Env fusion inh, PGC1a acetyl inh)
CC(CC(=O)Nc1ccc2c(c1)c(=O)n(C)n2-c1ccccc1)c1ccccc1 (stereo not drawn)	EWS-Fli block 56
C[C@H](CO)N1C[C@H](C)[C@H](CN(C)C(=O)CN(C)C)Oc2cc(C#Cc3ccc(F)cc3)ccc2S1(=O)=O	EWS-Fli block 58 (no result: PAX8 reporter)
Cc1ccc(-n2ncc3c(=O)n(CC(=O)N4CCN(C(=O)c5ccco5)CC4)cnc32)cc1	PAX8 reporter 73 (no result: Env fusion inh)
CCOc1ccc(-n2c(SCC(=O)c3c(N)n(C)c(=O)n(C)c3=O)nnc2-c2cccnc2)cc1	PAX8 reporter 81 (no result: Env fusion inh, PGC1a acetyl inh)
COCC(=O)N1C[C@@H](C)[C@H](OC)CN(C)C(=O)c2ccc(NC(=O)c3cnccn3)cc2OC[C@@H]1C	none (no result: PAX8 reporter)
C[C@H]1CCCCO[C@@H](CN(C)Cc2ccc(C(F)(F)F)cc2)[C@@H](C)CN([C@@H](C)CO)C(=O)c2cc(NS(=O)(=O)c3ccc(Cl)cc3)ccc2O1	PAX8 reporter 102
COc1cccc(-c2ccc3c(c2)[C@H]2[C@H](CCN2C(=O)C2CCCC2)[C@H](CO)N3)c1	PAX8 reporter inconclusive, Env fusion inh 56[16.7 µM]
C[C@@H]1CN([C@@H](C)CO)C(=O)c2cc(NC(=O)c3ccncc3)ccc2O[C@@H](C)CCCCO[C@H]1CN(C)Cc1ccc(C(F)(F)F)cc1	none (no result: PGC1a acetyl inh)
CCCCN(C=O)c1c(CC)nc2ccc(C(=O)N(CC)CCN(C)C)cn12	none
Cc1ccc(S(=O)(=O)NCc2csc(C)n2)cc1	none
CCCCCCCCCCCCCCCC[n+]1ccccc1	EWS-Fli block 60, PAX8 reporter 95
COc1ccc(S(=O)(=O)N(C)C[C@H]2OCCCC[C@H](C)Oc3ccc(NC(=O)Nc4c(C)noc4C)cc3C(=O)N([C@H](C)CO)C[C@H]2C)cc1	none
CCCNC(=O)Nc1ccc2c(c1)C(=O)N(C)C[C@H](OC)[C@@H](C)CN(Cc1ccc(-c3ccccn3)cc1)[C@@H](C)CO2	none (no result: PAX8 reporter)
N#Cc1ccc(-c2ccc(OCC(O)Cn3nnc4ccccc43)cc2)cc1 (stereo not drawn)	Env fusion inh 58.9 (no result: F508del corr, EWS-Fli block)
COc1ccc(-c2ccc(NC(=O)c3ccco3)cc2)nn1	EWS-Fli block 64, PAX8 reporter inconclusive (no result: PGC1a acetyl inh)
CCc1cc2c(nc1CC)CCCN2S(=O)(=O)c1ccc(F)cc1	none (no result: PGC1a acetyl inh)
C[C@H]1CN([C@@H](C)CO)C(=O)c2cc(-c3ccc(F)cc3)cnc2O[C@H]1CN(C)CC1CCCCC1	none
CCCN(C)C[C@H]1OCCCC[C@@H](C)Oc2ccc(NC(=O)c3ccccc3)cc2C(=O)N([C@@H](C)CO)C[C@H]1C	none (no result: FN deposition inh)
O=C(c1ccc(Cl)s1)N1CCN(c2nc3ccccc3s2)CC1	Env fusion inh 77
O=C(OCCN1C(=O)c2cccc3c(N4CCOCC4)ccc(c23)C1=O)c1ccc(Cl)cc1	PAX8 reporter 61 (no result: F508del corr, EWS-Fli block, PGC1a acetyl inh)
C[C@@H]1CN([C@H](C)CO)C(=O)c2cc(NS(=O)(=O)c3cccs3)ccc2O[C@@H](C)CCCCO[C@@H]1CN(C)Cc1ccc(Cl)c(Cl)c1	PAX8 reporter 80.3
COc1nc(Nc2nc3ccccc3c(=O)[nH]2)nc2ccc(C)cc12	PAX8 reporter 76, Env fusion inh 103
COc1ccc(N2C(=O)C3C4c5ccccc5C(C=Nc5ccc(C)cc5C)(c5ccccc54)C3C2=O)cc1 (stereo not drawn)	PAX8 reporter 65 (no result: F508del corr, EWS-Fli block, FN deposition inh)
CCC(=O)NC(c1cccs1)c1cc(Cl)c2cccnc2c1O (stereo not drawn)	Env fusion inh inconclusive
CO[C@@H](CN(C)C(=O)C1CCOCC1)[C@@H](C)CN(C(=O)Nc1ccc(C(F)(F)F)cc1)[C@@H](C)CO	none (no result: PAX8 reporter, Env fusion inh)
O=C(C1CC1)N1CCCCN2[C@H](CO)[C@H](c3ccc(C#CC4(O)CCCC4)cc3)[C@H]2C1	none (no result: FN deposition inh, Env fusion inh)
C[C@@H]1CN([C@@H](C)CO)C(=O)c2cc(NC(=O)c3ccncc3)ccc2O[C@@H](C)CCCCO[C@@H]1CN(C)Cc1ccc(C(F)(F)F)cc1	none (no result: PGC1a acetyl inh)
CCCc1cn(CC[C@H]2CC[C@@H](NC(=O)C3CCCC3)[C@@H](CO)O2)nn1	none
C[C@@H]1CN([C@H](C)CO)C(=O)c2cc(NC(=O)Nc3ccc(F)cc3)ccc2O[C@@H](C)CCCCO[C@H]1CN(C)C(=O)Nc1ccc(F)cc1	PAX8 reporter 86
Cc1cc2cc(CN(Cc3ccco3)S(=O)(=O)c3c(C)ccc4nsnc34)c(=O)[nH]c2cc1C	Env fusion inh 77 (no result: F508del corr, EWS-Fli block, FN deposition inh, PAX8 reporter)
C[C@@H]1CN([C@H](C)CO)C(=O)Cc2cc(NS(=O)(=O)c3ccc(Cl)cc3)ccc2O[C@@H]1CN(C)Cc1ccc(Cl)c(Cl)c1	none (no result: FN deposition inh)
CCCCn1c(SCC(=O)Nc2ccc3c(c2)OCO3)nc2c1c(=O)n(C)c(=O)n2C	Env fusion inh 79.0 (no result: F508del corr, EWS-Fli block, FN deposition inh, PAX8 reporter)
CCOc1cc(N2CCOCC2)c(OCC)cc1NC(=O)CN1C(=O)NC2(CCCCC2)C1=O	F508del corr 22.2
CCCC(=O)NC(c1ccc(OC)c(OC)c1)c1cc(Cl)c2cccnc2c1O (stereo not drawn)	none
Cc1ccc(/C=C2\SC(=S)N(CCCC(=O)Nc3ccccc3C(=O)O)C2=O)cc1	Env fusion inh 68 (no result: FN deposition inh, PGC1a acetyl inh)
CN(Cc1ccccc1)C(=O)c1[nH]cnc1C(=O)NCCCCCNC(=O)OC(C)(C)C	none (no result: PGC1a acetyl inh)
C[C@H]1CN([C@@H](C)CO)C(=O)c2ccccc2-c2ccccc2CO[C@@H]1CN(C)S(=O)(=O)c1ccsc1	none (no result: F508del corr, EWS-Fli block, PAX8 reporter, Env fusion inh, PGC1a acetyl inh)
O=C(CCCCn1c(=O)[nH]c2ccccc2c1=O)N1CCN(c2cccc(C(F)(F)F)c2)CC1	Env fusion inh 83.3 (no result: F508del corr, EWS-Fli block)
CC(=O)Nc1cccc2c1O[C@@H](CN(C)S(C)(=O)=O)[C@H](C)CN(C)C2=O	none (no result: F508del corr, EWS-Fli block, PAX8 reporter, Env fusion inh, PGC1a acetyl inh)
CCCCCCCCCCCCCCCC[n+]1ccc(/C=N/O)cc1	PAX8 reporter 94, Env fusion inh 89 (no result: F508del corr, FN deposition inh, PGC1a acetyl inh)
